Reference: ChEMBL document CHEMBL5653631, “A Potent and Selective ULK1 Inhibitor Suppresses Autophagy and Sensitizes Cancer Cells to Nutrient Stress” (iScience, 2018)
pEC50: −log10 of the molar value. One block for each molecule: values may come before it.

What was measured:
[1] = target: SRSF protein kinase 1 (Homo sapiens) (UniProt Q96SB4); assay: Inhibition of human recombinant SRPK1 at 500 nM in presence of ATP by radiometric assay relative to control
[2] = target: T1, cGMP-dependent protein kinase 2 (Homo sapiens) (UniProt Q13237); assay: Inhibition of human recombinant PKG2 at 500 nM related to control ULK1
T1 sequence (whole entry): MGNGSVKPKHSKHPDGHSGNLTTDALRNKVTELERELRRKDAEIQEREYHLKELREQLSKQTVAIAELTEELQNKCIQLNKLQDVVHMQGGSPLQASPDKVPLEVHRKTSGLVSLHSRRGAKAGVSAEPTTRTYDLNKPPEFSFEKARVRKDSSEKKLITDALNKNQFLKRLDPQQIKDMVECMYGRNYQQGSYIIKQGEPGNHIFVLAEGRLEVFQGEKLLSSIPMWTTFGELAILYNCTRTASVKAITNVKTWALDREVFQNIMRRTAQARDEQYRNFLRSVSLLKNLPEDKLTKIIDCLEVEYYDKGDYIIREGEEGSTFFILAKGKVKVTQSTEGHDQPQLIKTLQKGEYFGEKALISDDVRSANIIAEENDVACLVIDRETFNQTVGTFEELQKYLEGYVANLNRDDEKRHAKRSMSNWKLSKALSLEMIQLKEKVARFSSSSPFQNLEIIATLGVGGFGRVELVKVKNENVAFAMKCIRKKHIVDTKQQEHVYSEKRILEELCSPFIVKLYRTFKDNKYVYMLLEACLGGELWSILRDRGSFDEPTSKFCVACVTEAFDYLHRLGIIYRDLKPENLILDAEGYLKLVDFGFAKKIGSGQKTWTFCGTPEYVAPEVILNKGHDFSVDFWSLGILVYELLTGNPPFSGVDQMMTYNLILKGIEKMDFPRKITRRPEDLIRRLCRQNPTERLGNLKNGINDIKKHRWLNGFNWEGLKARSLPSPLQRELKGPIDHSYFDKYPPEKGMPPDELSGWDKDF

[3] = target: [Pyruvate dehydrogenase (acetyl-transferring)] kinase isozyme 4, mitochondrial (Homo sapiens) (UniProt Q16654); assay: Inhibition of human recombinant PDHK4 at 500 nM related to control ULK1
[Pyruvate dehydrogenase (acetyl-transferring)] kinase isozyme 4, mitochondrial (Homo sapiens), sequence (Q16654 whole entry, looked up): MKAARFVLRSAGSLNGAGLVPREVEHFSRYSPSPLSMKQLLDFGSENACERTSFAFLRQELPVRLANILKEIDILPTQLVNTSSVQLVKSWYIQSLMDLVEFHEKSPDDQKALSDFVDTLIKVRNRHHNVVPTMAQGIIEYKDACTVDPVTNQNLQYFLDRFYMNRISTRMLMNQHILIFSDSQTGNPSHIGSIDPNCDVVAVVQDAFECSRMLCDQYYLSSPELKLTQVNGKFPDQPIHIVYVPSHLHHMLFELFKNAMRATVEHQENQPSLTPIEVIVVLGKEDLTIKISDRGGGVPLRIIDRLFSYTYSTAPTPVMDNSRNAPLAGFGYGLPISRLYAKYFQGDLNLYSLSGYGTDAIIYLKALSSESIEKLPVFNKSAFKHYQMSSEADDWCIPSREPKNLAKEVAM

[4] = target: Calcium/calmodulin-dependent protein kinase kinase 2 (Homo sapiens) (UniProt Q96RR4); assay: Inhibition of human recombinant CaMKK2 at 500 nM related to control ULK1
Calcium/calmodulin-dependent protein kinase kinase 2 (Homo sapiens), sequence (Q96RR4 2-588 limits assumed): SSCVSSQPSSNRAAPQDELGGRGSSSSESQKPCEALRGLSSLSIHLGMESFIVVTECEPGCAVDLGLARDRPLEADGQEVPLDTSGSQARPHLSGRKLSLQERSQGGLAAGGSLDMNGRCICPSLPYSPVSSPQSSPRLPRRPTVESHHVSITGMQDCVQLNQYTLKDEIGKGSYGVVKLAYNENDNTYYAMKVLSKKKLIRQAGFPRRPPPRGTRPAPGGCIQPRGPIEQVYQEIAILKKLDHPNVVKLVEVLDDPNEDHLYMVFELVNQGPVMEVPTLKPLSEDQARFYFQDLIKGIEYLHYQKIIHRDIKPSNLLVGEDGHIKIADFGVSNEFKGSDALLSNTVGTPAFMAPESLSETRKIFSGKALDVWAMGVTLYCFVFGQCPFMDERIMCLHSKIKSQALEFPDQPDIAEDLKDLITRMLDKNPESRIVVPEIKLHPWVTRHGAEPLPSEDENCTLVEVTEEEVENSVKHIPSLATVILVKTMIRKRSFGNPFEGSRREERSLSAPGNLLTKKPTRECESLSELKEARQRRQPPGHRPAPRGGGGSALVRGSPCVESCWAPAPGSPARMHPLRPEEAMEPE

[5] = target: Serine/threonine-protein kinase 33 (Homo sapiens) (UniProt Q9BYT3); assay: Inhibition of human recombinant STK33 at 500 nM related to control ULK1
Serine/threonine-protein kinase 33 (Homo sapiens), sequence (Q9BYT3 whole entry, looked up): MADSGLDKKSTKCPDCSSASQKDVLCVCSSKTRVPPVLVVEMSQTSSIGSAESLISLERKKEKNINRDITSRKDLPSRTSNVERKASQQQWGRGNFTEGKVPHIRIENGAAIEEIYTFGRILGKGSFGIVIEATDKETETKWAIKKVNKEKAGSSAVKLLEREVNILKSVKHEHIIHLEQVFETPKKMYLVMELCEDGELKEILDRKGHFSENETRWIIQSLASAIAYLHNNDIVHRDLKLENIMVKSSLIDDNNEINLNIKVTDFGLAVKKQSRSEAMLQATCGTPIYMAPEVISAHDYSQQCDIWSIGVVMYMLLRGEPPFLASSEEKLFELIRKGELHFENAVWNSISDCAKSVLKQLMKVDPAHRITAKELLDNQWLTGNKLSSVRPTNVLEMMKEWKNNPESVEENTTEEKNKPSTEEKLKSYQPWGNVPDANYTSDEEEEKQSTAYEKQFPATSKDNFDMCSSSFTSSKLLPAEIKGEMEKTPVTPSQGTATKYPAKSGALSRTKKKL

[6] = target: Bone morphogenetic protein receptor type-1B (Homo sapiens) (UniProt O00238); assay: Inhibition of human recombinant BMPR1B at 500 nM in presence of ATP by radiometric assay relative to control
In short: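 Part of a radiometric in vitro activity panel of 327 recombinant human kinases. Each kinase was tested in duplicate at one inhibitor concentration. Activity remaining was expressed as a percentage of the vehicle control, and percent inhibition was taken as 100 minus that value.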

[7] = target: Proto-oncogene tyrosine-protein kinase receptor Ret (Homo sapiens) (UniProt P07949); assay: Inhibition of human recombinant RET at 500 nM in presence of ATP by radiometric assay relative to control
Proto-oncogene tyrosine-protein kinase receptor Ret (Homo sapiens), sequence (P07949 whole entry): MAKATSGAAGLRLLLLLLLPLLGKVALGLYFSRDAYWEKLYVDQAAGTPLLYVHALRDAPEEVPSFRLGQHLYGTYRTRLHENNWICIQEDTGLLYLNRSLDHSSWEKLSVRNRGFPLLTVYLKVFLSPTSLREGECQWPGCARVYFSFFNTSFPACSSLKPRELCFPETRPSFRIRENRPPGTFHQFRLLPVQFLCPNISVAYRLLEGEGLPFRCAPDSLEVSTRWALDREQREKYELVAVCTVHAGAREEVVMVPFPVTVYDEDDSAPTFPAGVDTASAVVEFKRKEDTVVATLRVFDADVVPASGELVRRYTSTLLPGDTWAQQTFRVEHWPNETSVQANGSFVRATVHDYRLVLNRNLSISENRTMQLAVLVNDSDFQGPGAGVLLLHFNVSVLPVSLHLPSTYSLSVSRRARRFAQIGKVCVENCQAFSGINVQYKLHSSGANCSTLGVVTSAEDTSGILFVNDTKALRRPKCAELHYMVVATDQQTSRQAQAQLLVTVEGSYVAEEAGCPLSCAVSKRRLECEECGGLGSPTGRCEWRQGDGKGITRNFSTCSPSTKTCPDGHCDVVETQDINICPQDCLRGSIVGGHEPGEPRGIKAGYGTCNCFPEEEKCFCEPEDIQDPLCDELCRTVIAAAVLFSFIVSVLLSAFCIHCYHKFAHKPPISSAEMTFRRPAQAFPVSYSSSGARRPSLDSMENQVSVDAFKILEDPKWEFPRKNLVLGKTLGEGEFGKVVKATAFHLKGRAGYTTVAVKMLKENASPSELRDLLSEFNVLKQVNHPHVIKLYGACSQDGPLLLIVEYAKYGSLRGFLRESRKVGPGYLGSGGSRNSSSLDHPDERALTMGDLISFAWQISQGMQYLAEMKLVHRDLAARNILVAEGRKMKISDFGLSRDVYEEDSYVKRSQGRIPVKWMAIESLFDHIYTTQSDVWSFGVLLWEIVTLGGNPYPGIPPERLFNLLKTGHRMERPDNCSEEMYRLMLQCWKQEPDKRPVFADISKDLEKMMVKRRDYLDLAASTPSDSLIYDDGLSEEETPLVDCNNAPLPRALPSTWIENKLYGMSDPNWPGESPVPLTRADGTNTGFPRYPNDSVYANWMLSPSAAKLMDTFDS

[8] = target: Tyrosine-protein kinase Fer (Homo sapiens) (UniProt P16591); assay: Inhibition of human recombinant FER at 15 nM in presence of ATP by radiometric assay relative to control
Tyrosine-protein kinase Fer (Homo sapiens), sequence (P16591 whole entry, looked up): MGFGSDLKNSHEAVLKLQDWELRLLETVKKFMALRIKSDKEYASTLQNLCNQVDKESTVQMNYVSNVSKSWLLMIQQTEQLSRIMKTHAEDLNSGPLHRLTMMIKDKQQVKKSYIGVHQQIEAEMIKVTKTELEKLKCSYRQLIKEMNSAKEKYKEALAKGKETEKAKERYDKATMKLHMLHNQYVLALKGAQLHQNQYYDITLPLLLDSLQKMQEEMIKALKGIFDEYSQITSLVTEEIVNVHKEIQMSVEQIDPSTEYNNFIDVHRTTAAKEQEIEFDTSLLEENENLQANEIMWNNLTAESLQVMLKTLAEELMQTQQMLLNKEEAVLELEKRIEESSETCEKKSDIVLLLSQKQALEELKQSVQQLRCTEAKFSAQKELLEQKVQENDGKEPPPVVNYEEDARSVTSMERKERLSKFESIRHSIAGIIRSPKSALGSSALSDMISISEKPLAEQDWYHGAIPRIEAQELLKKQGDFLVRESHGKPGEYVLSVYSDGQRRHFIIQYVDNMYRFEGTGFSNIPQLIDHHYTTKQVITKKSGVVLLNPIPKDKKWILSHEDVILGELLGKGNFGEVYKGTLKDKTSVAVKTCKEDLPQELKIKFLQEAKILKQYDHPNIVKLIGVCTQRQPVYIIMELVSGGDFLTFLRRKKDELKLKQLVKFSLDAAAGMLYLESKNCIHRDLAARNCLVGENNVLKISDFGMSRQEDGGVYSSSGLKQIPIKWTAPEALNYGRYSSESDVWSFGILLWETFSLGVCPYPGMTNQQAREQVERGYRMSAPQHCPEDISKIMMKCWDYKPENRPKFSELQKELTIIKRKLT

[9] = target: Cell division cycle 7-related protein kinase (Homo sapiens) (UniProt O00311); assay: Inhibition of human recombinant CDC7 at 15 nM related to control ULK1
[10] = target: Rho-associated protein kinase 1 (Homo sapiens) (UniProt Q13464); assay: Inhibition of human recombinant ROCK1 at 15 nM in presence of ATP by radiometric assay relative to control
Rho-associated protein kinase 1 (Homo sapiens), sequence (Q13464 2-1354 limits assumed): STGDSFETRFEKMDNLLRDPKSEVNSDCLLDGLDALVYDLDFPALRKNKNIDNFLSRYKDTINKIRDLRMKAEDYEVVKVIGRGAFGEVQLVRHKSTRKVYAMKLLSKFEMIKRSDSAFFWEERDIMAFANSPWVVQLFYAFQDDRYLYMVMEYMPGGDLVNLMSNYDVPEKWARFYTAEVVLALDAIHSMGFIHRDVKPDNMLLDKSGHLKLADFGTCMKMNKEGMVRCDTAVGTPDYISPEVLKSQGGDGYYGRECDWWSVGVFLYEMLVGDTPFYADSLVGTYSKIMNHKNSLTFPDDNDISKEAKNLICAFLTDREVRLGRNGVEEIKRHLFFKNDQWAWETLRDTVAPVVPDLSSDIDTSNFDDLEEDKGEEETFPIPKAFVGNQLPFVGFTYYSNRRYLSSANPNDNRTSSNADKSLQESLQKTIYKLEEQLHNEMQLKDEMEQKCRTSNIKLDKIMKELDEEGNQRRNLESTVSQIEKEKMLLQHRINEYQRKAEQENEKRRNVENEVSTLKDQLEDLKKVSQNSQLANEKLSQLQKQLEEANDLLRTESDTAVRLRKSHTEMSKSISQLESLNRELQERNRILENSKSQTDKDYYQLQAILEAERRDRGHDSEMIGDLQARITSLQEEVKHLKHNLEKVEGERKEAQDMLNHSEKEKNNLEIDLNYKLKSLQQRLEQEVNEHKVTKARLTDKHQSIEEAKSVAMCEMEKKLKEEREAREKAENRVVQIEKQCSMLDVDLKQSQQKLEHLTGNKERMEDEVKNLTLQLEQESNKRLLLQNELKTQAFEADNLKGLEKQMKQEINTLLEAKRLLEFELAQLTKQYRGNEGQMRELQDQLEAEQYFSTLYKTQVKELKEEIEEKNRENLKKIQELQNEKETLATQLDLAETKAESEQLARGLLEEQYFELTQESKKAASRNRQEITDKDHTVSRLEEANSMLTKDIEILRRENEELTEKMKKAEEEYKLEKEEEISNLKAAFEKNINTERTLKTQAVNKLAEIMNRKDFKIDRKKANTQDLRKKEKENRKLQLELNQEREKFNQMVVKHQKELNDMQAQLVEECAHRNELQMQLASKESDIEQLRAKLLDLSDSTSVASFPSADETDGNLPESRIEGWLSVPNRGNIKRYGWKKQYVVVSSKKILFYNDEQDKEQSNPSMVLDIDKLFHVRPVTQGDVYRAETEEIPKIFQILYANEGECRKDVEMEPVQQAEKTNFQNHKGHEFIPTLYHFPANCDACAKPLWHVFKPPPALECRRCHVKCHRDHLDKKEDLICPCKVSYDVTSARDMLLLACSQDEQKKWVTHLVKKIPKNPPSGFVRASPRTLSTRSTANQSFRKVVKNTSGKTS

[11] = target: T2, Serine/threonine-protein kinase haspin (Homo sapiens) (UniProt Q8TF76); assay: Inhibition of human recombinant Haspin at 15 nM in presence of ATP by radiometric assay relative to control
T2 sequence (whole entry): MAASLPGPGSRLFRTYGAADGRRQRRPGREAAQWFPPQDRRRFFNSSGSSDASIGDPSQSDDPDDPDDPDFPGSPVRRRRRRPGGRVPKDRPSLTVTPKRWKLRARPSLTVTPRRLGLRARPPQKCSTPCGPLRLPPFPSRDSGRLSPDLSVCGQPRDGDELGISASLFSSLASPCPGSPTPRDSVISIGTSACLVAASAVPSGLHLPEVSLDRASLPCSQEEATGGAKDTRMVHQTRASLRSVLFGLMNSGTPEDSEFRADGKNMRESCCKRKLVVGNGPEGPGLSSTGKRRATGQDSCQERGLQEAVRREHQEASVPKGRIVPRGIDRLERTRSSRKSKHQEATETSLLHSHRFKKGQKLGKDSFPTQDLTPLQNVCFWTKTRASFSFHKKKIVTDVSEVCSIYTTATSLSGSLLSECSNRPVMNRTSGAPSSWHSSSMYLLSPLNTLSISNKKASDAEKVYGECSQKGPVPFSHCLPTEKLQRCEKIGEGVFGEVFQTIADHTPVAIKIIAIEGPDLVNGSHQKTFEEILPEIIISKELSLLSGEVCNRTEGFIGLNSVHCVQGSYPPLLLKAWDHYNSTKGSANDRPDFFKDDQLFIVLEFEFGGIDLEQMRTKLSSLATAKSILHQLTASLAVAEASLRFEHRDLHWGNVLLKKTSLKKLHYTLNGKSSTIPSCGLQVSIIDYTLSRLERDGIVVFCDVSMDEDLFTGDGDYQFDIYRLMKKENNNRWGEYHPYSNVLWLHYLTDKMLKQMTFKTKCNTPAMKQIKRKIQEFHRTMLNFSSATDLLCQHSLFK

[12] = target: Mitogen-activated protein kinase kinase kinase 20 (Homo sapiens) (UniProt Q9NYL2); assay: Inhibition of human recombinant ZAK at 40 nM in presence of ATP by radiometric assay relative to control
[13] = target: T3, Dual specificity mitogen-activated protein kinase kinase 6 (Homo sapiens) (UniProt P52564); assay: Inhibition of human recombinant MAP2K6 at 40 nM related to control ULK1
T3 sequence (whole entry): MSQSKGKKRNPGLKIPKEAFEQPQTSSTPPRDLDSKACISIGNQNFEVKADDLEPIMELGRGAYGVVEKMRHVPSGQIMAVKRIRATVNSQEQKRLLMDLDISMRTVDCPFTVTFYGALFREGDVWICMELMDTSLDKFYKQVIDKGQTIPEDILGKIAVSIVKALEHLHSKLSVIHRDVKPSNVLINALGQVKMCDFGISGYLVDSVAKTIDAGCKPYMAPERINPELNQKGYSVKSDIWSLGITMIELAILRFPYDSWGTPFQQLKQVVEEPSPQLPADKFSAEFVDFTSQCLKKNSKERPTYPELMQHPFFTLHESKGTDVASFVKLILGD

[14] = target: Casein kinase I isoform gamma-3 (Homo sapiens) (UniProt Q9Y6M4); assay: Inhibition of human recombinant CK1g3 at 40 nM related to control ULK1
U2OS = assay: cells; conditions: Homo sapiens

inhibition [1]: 10% | fold change (FC) [2]: 0.03 | fold change (FC) [3]: 0.07 | fold change (FC) [4]: 0.05 | fold change (FC) [5]: 0.05 | inhibition [6]: 0% | inhibition [7]: 3%
Structure (SMILES): CNC(=O)c1ccccc1Oc1nc(Nc2cc(OC)c(OC)c(OC)c2)ncc1Br

inhibition [8]: 0% | fold change (FC) [9]: 0.09 | inhibition [10]: 8% | inhibition [11]: 0%
Structure (SMILES): CC(C)[C@H](NC(=O)c1cc(-c2cnn3cc(-c4ccc(OCCN5CCCCC5)cc4)cnc23)cs1)C(F)(F)F

inhibition [12]: 0% | fold change (FC) [13]: 0 | fold change (FC) [14]: 0.05 | pEC50 (U2OS): 6.15
Structure (SMILES): O=C(N[C@@H](C1CC1)C(F)(F)F)c1cc(-c2cnn3cc(-c4ccc(F)cc4)cnc23)cs1
